TAAR1 antagonist = antagonists of human TAAR1; CHO RD-HGA16 TAAR1, Fluo-8 calcium fluorescence, antagonist; Q96RJ0; inhibition, % at 3 µM; hit rate 1.5% among 360,000;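 active means inhibition above a per-plate cutoff, the mean inhibition of test compounds on that plate plus 3 SD, cut at about 49% in these data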;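 further: 0% = DMSO plus EC80 beta-PEA response and 100% = DMSO alone without agonist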
Target sequence (Q96RJ0 whole entry, looked up): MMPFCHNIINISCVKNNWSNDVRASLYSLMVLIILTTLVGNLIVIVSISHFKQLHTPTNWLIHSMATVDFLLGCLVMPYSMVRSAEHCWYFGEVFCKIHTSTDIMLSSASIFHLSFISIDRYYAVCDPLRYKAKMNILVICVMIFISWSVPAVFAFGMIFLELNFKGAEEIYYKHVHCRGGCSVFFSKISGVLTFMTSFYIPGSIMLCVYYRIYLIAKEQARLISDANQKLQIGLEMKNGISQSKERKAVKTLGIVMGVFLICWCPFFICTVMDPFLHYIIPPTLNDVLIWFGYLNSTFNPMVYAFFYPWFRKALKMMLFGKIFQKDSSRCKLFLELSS
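Test system: CHO RD-HGA16 cells bearing hTAAR1 | Reagent: β-PEA, EC80 | Compound dosing: 3 µM, single point | Schedule: Dye loading 75 min at 37 °C, then 30 min room temperature | Signal: Calcium fluorescence with Fluo-8 | Evaluation: Percent inhibition of PEA-evoked calcium signal, max/basal emission ratio | Control set: DMSO-only wells and EC80 β-PEA-stimulated wells | Repeats: Singlicate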
OX1R antag-1 = antagonists of human orexin 1 receptor (OX1R) | OX1R-expressing cells, FRET antagonist read-out | inhibition, % at 6.6 µM | hit rate 1.8% among 330,000; in the data active means inhibition mostly above about 38%, no sharp cut-off; inactive means mostly below about 40%;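 further: 0% = agonist challenge alone and 100% = reference antagonist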
OX1R antag-2 = blocks the human orexin 1 receptor. inhibition, % at 5 µM. O43613. CHO/OX1R cells, Fluo-8 calcium fluorescence, orexin A. hit rate 0.43% among 330,000;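 active means inhibition above its plate's threshold, mean inhibition of all tested compounds on the plate plus 3 SD, cut at about 37% in these data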;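 further: 0% = orexin A challenge wells and 100% = SB-334867-A antagonist wells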
TAAR1 agonist = human TAAR1 agonism. activation, % at 3 µM. hit rate 0.99% among 360,000. Q96RJ0. CHO RD-HGA16 TAAR1, Fluo-8 calcium fluorescence; vehicle wells 0%, saturating PEA agonist 100%. AID 624467;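 active means activation above the mean activation of all test compounds in the run plus 3 SD, cut at about 38% in these data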
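Assay system: CHO-derived RD-HGA16 cells with stable Gα16 and human TAAR1; timing: 17-24 h seeding, 75 min 37 °C dye, 30 min RT; read-out: % activation from peak over basal fluorescence ratio, DMSO-to-PEA scaled; measured by: kinetic Fluo-8 calcium fluorescence; benchmarks: low control DMSO, high control PEA (EC100); doses: 3 µM single concentration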
GalR3 antag = antagonists of human GalR3; HEK293 GalR3-CNG cAMP membrane potential fluorescence; galR3 body fused to GalR1 C-terminus; O60755; inhibition, % at 3 µM; hit rate 0.44% among 360,000;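 active means inhibition above the screen-wide average plus 3 SD, cut at about 13% in these data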;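 further: forskolin and galanin both at EC90 stimulate the cells; cAMP rise reported by CNG channel membrane potential dye signal; 0% = forskolin plus galanin with DMSO and 100% = forskolin alone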
Target sequence (O60755 1-299 limits assumed): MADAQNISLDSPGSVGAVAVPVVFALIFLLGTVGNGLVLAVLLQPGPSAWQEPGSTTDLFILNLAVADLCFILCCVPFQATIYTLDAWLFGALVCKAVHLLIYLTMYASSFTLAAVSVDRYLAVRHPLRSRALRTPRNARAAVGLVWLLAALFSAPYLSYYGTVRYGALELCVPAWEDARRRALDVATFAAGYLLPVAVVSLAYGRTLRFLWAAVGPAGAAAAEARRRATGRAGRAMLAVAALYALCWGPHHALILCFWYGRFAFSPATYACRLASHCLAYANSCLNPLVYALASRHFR
CHO parental Ca = counter-screen for OX1R antagonists: effect in parental CHO cells | parental CHO-K1, ATP-induced calcium, Fluo-8 fluorescence | inhibition, % at 5.6 µM | hit rate 0.63% among 330,000 | AID 463079;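 active means inhibition above that plate's mean sample inhibition plus 3 SD, cut at about 26% in these data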;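 further: 0% = ATP-challenged DMSO wells and 100% = DMSO wells without ATP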
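Material – parental CHO cells · Reagent – ATP stimulus · Compound – single nominal dose of 5.6 µM per compound · Detection – Fluo-8 fluorescence · Read-out basis – percent inhibition of calcium signal · Controls – ATP-challenged DMSO wells low, unchallenged DMSO wells high · Repeats – no replicates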
* marks the source's active call; other numbers are inactive results; . = not tested or not shown. This is a sample that favours compounds with a hit; in the whole collection about 4.3% have one here.

SMILES	TAAR1 antagonist	OX1R antag-1	OX1R antag-2	TAAR1 agonist	GalR3 antag	CHO parental Ca
Cc1cccc(NS(=O)(=O)c2ccc(NC(=O)N3CCCCC3)cc2)c1	26	27	-4	22	2	-1
CCOc1cc(CNCCc2ccc(S(N)(=O)=O)cc2)cc(Cl)c1OCc1ccccc1	.	-4	55*	.	.	58*
Cc1cc(C(=O)Cn2nc(C(=O)O)c3ccccc3c2=O)c(C)n1-c1ccccc1	12	24	-6	13	-3	-8
C=CCn1c(=N)n(CC(=O)c2ccc(Br)s2)c2ccccc21	14	8	-19	27	-9	-20
COC(=O)N(C)C[C@@H]1OCc2cnnn2CCCC(=O)N([C@@H](C)CO)C[C@H]1C	-10	.	.	1	-5	.
COc1cccc(-c2cnc3c(NC(C)=O)cc(-c4cc(OC)c(OC)c(OC)c4)cn23)c1	51*	.	.	1	-3	.
Cc1ccc(C(=O)OCC(=O)N2CCCC2)cc1	-17	5	-7	-1	-10	5
CC(=O)NCCc1nc2ccccc2n1CCOc1ccccc1	-23	9	-13	39*	10	8
CCOC(=O)Cc1ccc(Nc2nc(NCc3ccccc3)nc3ccsc23)cc1	72*	.	.	2	-8	.
CC(C)(C)NS(=O)(=O)c1ccc(NC(=S)NC(=O)C2CC2)cc1	-6	26	1	5	-3	11
COc1ccc(-c2cnc3c(NC=O)cc(-c4ccccc4OC)cn23)cc1OC	30	.	.	26	34*	.
Cc1cccc(CC(C)NC(=O)c2cc(COc3ccc(C)c(C)c3)on2)n1 (stereo not drawn)	-20	36	-25	3	1	-15
COc1ccccc1CNc1nc(Nc2ccccc2-n2cccn2)c2sccc2n1	-5	.	.	-1	-4	.
O=C(O)c1ccc(NCc2cccnc2)c([N+](=O)[O-])c1	-15	55*	-4	0	-1	2
O=C(NCCc1cccs1)C1CCC(=O)N(CCc2cccc(F)c2)C1 (stereo not drawn)	-10	5	-17	42*	-1	-13
Cc1ccc(C)c(N(C(=O)Cc2cccs2)C(C(=O)NC2CCCC2)c2ccc(C)o2)c1 (stereo not drawn)	-12	11	-16	-4	-2	-8
Cc1csc(NC(=O)Nc2ccc(Cl)cc2)n1	26	35	14	22	-3	-2
N#CC(C#N)=C1C=CC=CN1/C(=C\c1ccccc1)C(=O)c1cccs1	13	35	-16	2	-3	-14
CC(C)(C)OC(=O)NCCCCCNC(=O)c1nc[nH]c1C(=O)NCCCCCNC(=O)OC(C)(C)C	69*	11	-5	21	-6	-9
COc1cc(CNCc2ccccn2)ccc1OCc1ccc(Cl)cc1Cl	16	16	0	45*	-3	9
COc1cccc(NC(=O)c2sc3nc(N4CCOCC4)c4c(c3c2N)CCCC4)c1	-20	12	-11	-1	-2	5
CN1c2ccccc2C(C)(C)C12C=Nc1c(ccc3ccccc13)O2 (stereo not drawn)	43	58	-15	40*	4	-24
Cc1cc2c(cc1S(=O)(=O)N1CCN(c3ccccc3)CC1)OCCN2C	5	17	-32	-1	.	34*
CC(C)OC(=O)NC(C)(C)COC(=O)Nc1cccc(Cl)c1	4	31	20	9	-6	35*
CN(C)Cc1c(C(=O)N/N=C/c2ccc(-c3ccccc3)cc2)nnn1-c1nonc1N	-13	6	-20	7	1	-8
SMILES	TAAR1 antagonist	OX1R antag-1	OX1R antag-2	TAAR1 agonist	GalR3 antag	CHO parental Ca
c1ccc(-c2cc3nccc(-c4ccccn4)n3n2)cc1	-11	48*	-5	-2	-1	0
COc1ccccc1CN1CCNC(=O)C1CC(=O)O (stereo not drawn)	15	12	-3	5	2	-13
CN(CCCC(=O)O)S(=O)(=O)c1ccc2c(c1)C(=O)c1cc(S(=O)(=O)N(C)CCCC(=O)O)ccc1-2	-27	51*	-6	1	-2	-5
CC(=O)Nc1ccc(C(=O)OCC(=O)N(c2ccccc2)C2CCCCC2)cc1	50*	11	-11	12	-7	-11
N=c1c(C(=O)NCc2ccc(F)cc2)cc2c(=O)n3ccccc3nc2n1Cc1ccco1	0	47	-24	-4	0	-31
N/C(=N\OC(=O)c1cccc(Cn2cc(C(F)(F)F)ccc2=O)c1)c1ccccc1	2	4	48*	1	-7	46*
COC(=O)C[C@H]1CC[C@@H](NC(=O)Nc2cccc(OC)c2)[C@@H](CO)O1	-10	.	.	1	-4	.
CC(C)CNC(=O)c1ccccc1NC(=O)c1ccccc1N(C)S(=O)(=O)c1ccccc1	9	69*	-1	5	-5	-25
O=C(Cc1ccccc1)c1ccc(N2CCOCC2)cc1	-15	.	.	2	-7	.
COC(=O)c1cnc(Nc2nc(C(N)Cc3ccc(OC)cc3)cs2)nc1C(F)(F)F (stereo not drawn)	16	.	.	45*	-7	.
COc1ccc(C(C(=O)NC2CCCC2)n2c(C3CCN(C(C)=O)CC3)nc3ccccc32)cc1 (stereo not drawn)	-1	.	.	0	-1	.
Cn1cc([N+](=O)[O-])c(C(=O)N/N=C/c2ccncc2)n1	-6	75*	8	3	0	4
Cc1cccc(NS(=O)(=O)c2ccc(C(=O)NCC(c3ccccc3)N(C)C)cc2)c1C (stereo not drawn)	28	.	.	43*	-4	.
CCCCNc1c2c3c(cccc3n(C)c1=O)C(=O)c1ccccc1-2	.	12	91*	.	.	77*
COc1cccc(NC(=O)C2CCCN(S(=O)(=O)c3cccc4nsnc34)C2)c1 (stereo not drawn)	27	85*	23	7	0	-14
Cc1nc(NCc2ccco2)c2cn[nH]c2n1	8	.	.	0	-6	.
COc1cccc(C2C3=C(CC(C)(C)CC3=O)Nc3cc4c(cc32)OCO4)c1 (stereo not drawn)	-10	12	-37	-2	0	-5
O=C(COc1ccccc1)Nc1ccc(CSc2ccccc2)cc1	51*	28	16	7	-1	21
Cc1nnsc1NC(=O)OCc1ccccc1Cl	5	9	0	41*	-1	2
O=C(CN1CCOCC1)Nc1nc2ccc([N+](=O)[O-])cc2s1	2	62*	-40	8	-5	-13
Cc1nn(-c2ccc(F)cc2)c2nc(N)c(C#N)c(-c3ccc(O)c(O)c3)c12	51*	.	.	6	-6	.
COc1ccc(Cl)cc1CNC[C@H]1O[C@@H](n2cnc3c(=O)[nH]c(N)nc32)[C@H](O)[C@@H]1O	-8	.	.	2	1	.

Screening results deposited in PubChem by The Scripps Research Institute Molecular Screening Center.
